Structures are written as SMILES.

This data set in a line: Toxicity liver stage against HepG2, at 10uM. Type of data set: cell-based. Also noted: test concentration 10 uM, cell line HepG2-A16-CD81EGFP. As to conditions: human, HepG2-A16-CD81EGFP cells; read-out: INHIBITION
The procedure, abridged:
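Uninfected HepG2-A16-CD81EGFP cells, 3 × 10^3 per well, 1536-well, plated on prespotted compound at 10 μM final, parasite-free screening media added to match infected plates; puromycin 10 μM positive, DMSO 0.5% negative; run in parallel with 48 h PbLuc assay at 37 °C, 5% CO2; viability by CellTiter-Glo luminescence, normalized to controls.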
Take `CS(=O)(=O)N1CCCN(CCCSCc2ccccc2)CC1`: the cytotoxicity at 10 µM is -2.35%. Consider `CNC(=O)C1CCCCN1C(=O)c1csc(-c2ccccc2)n1` (stereo unspecified), for which the cytotoxicity at 10 µM is 2%. As to `Cn1ncc2c(N3CCCC(C)(O)C3)nc(-c3cccnc3)nc21` (stereo unspecified), the cytotoxicity at 10 µM was 9.98%. The value for `COc1cccc2cc(CNCc3ccc(N4CCCC4)nc3)oc12` was -5.42%; that for `COc1cc(OC)cc(C(=O)N2CCOCC2c2[nH]ncc2C)c1` (stereo unspecified) was 7.83%.

For `Cc1cc(C(=O)NCC2CCS(=O)(=O)C2)ccc1NC(=O)c1ccco1` (stereo unspecified), the cytotoxicity at 10 µM came out at 19%. Under `Cc1cnc(CN(C)C2CCN(Cc3nc4ccccc4s3)C2)o1` (stereo unspecified) stands -7.97%. The value for `Cc1cc(-c2nc(-c3cccc(CN4CCOCC4)c3)no2)no1` was -7.33%; that for `COc1ccc(Cl)cc1-c1cc(NC(=O)C2CNC(=O)N2)[nH]n1` (stereo unspecified) was -1.12%; that for `CC(NC(=O)Cn1cccnc1=O)c1ccc(OC(F)(F)F)cc1` (stereo unspecified) was 1.66%.

Consider `COc1ccc(C#N)cc1CSCCN1CCOCC1`, for which the cytotoxicity at 10 µM worked out at 6.14%. As for `CN1CC(NC(=O)CCOc2cccc(Cl)c2)CC1=O` (stereo unspecified), the cytotoxicity at 10 µM was -5.4%. For the compound `CCCc1cc(C(=O)NCCC2=CCCCC2)[nH]n1`, the cytotoxicity at 10 µM was -51.8%. The value for `O=C(Nc1ccccn1)c1cncc(C2CCNCC2)n1` was -0.0757%; that for `O=c1ccc(-c2ccccc2F)nn1CN1CCCCCC1` was 5.76%. The value for `COC(=O)CSCc1nc(-c2ccc(Cl)cc2)no1` was 3.77%; that for `Cc1ccccc1NC(=O)N1CC[C@@H]2CN(CC(C)C)S(=O)(=O)[C@@H]2CC1` was -0.567%; that for `CSCC[C@@H](CO)NC(=O)c1sc(-c2ccc(Cl)cc2)nc1C` was 6.45%. Under `CN(C)C(=O)c1cnc(-c2ccc3c(c2)OCO3)s1` stands 5.29%; under `CC(=O)NCCNC(=O)Nc1ccc(C)cc1OCc1ccccc1`, 9.79%. Consider `CCn1cc(CN2CCC(c3[nH]ncc3S(C)(=O)=O)C2)cn1` (stereo unspecified), for which the cytotoxicity at 10 µM was -2.33%.

Take `Cc1cnc(C(=O)N[C@H]2CN(CCS(C)(=O)=O)C[C@@H]2C2CC2)cn1`: the cytotoxicity at 10 µM worked out at 17.6%. The value for `Clc1ccc(OCCNC2(c3ccc(Br)cc3)CCOCC2)cc1` was 2.67%; that for `Cc1ccc(NC2CCN(C(=O)c3nccc4ccccc34)CC2)nn1` was -13.5%; that for `NCCn1nc(C2CCN(C(=O)Cc3ccccc3)C2)c2nccnc21` (stereo unspecified) was -15.9%. Under `CCc1c(C)nc2ccccc2c1N1CCC(NC(C)=O)CC1` stands 11.2%; under `CC(=O)Nc1ccc(C(=O)N2CCOc3nc(C)ccc32)cc1`, 2.81%; under `CC(C)(C)c1noc(OCC(=O)NC2CCCC2)n1`, 2.68%.

With `Cc1ccc(C)c(OCCN(C)C(=O)C2CCCN2C(N)=O)c1C` (stereo unspecified), the cytotoxicity at 10 µM was -1.01%. Under `CN(C)[C@H]1C[C@@H](Cc2cc(-c3ccc(F)cc3)on2)C1(C)C` stands -12.3%; under `COCCN1CCC(NCc2cccc(C)c2)C1` (stereo unspecified), 2.76%. Under `CCN1CCN(c2ncc3c(=O)n(Cc4ccco4)ccc3n2)CC1` stands -15.9%; under `Cc1nc(C)n(CC2CCCN2Cc2nc(-c3ccccn3)no2)n1` (stereo unspecified), -9.48%. With `O=C(CC[C@@H]1CCCN2CCCC[C@H]12)NCCc1cc(O)ncn1`, the cytotoxicity at 10 µM was -1.91%. The value for `CC(=O)N1CCC(c2nccnc2Oc2ccccc2)CC1` was 3.7%; that for `NCCC(=O)NCC1(O)CCCN(c2ccnc3cccnc23)C1` (stereo unspecified) was 0.72%; that for `Cc1cc(-c2nccs2)nc(C2CCN(Cc3cccs3)CC2)n1` was 6.81%. For `CC(C)C(=O)NCc1ccnc(Oc2ccc(F)cc2)c1`, the cytotoxicity at 10 µM is 6.06%.

Regarding `Cn1cc(C[C@H]2[C@H](O)CCN2Cc2ccc3c(c2)OCO3)cn1`, the cytotoxicity at 10 µM was -80.5%. Under `Cc1cccc(OCCC(=O)N2CCN(S(=O)(=O)N(C)C)CC2)c1C` stands 2.66%; under `Cc1csc(CCNC(=O)Nc2cc(C(F)(F)F)c[nH]c2=O)n1`, 8.13%; under `COc1cc(CN(C)C(=O)NCCC(=O)NC2CCCC2)ccc1SC`, -8.9%. Under `CNS(=O)(=O)c1cc(C(=O)NC2COc3ccccc3C2)ccc1OC` (stereo unspecified) stands 18.9%; under `CC(=O)Nc1nc(C(=O)NCc2ccc(N3CCCCCC3)nc2)cs1`, 4.74%. `CC(C)(C)c1cc(NC(=O)CN2CCn3c(nnc3C3CC3)C2)on1`: the cytotoxicity at 10 µM is -4.1%. The value for `N#Cc1ccc(CCC(=O)N2CCCC(n3cncn3)C2)cc1` (stereo unspecified) was -7.79%. The value for `Cc1nccn1-c1ccc(N2CCC(N[C@H](C)C(C)C)CC2)cc1` was -6.39%; that for `CC(C)=Cc1c(-c2ccccc2)ncn1CCN(C)S(C)(=O)=O` was -0.334%; that for `Cn1cc(CNC2CCOCC2)c(-c2cc3ccccc3o2)n1` was -45.1%. Consider `COc1ncccc1NC(=O)NCC1CCS(=O)(=O)C1` (stereo unspecified), for which the cytotoxicity at 10 µM was -9.16%. The value for `O[C@@H]1CN(c2nc3ccccc3s2)CC[C@H]1c1ccc2c(c1)OCO2` was 52.7%; that for `CC(OCC1CC1)C(=O)N1CCCN(Cc2nccn2C(C)C)CC1` (stereo unspecified) was -11.9%; that for `Cc1ccc(-c2ccccc2CC2(C(=O)NC(C)C)CCCNC2)cc1` (stereo unspecified) was 2.73%.

`O=c1c2cnc(N3CCCCC3)nc2ccn1-c1ccccc1F`: the cytotoxicity at 10 µM was determined as 2.77%.

Take `CN(CCn1ccc2ccccc21)C(=O)Cc1nnn[nH]1`: the cytotoxicity at 10 µM was -8.93%. Take `CN1CCOC(C(=O)Nc2ccc3c(c2)nc(C2CC2)n3C)C1` (stereo unspecified): the cytotoxicity at 10 µM is -5.5%. In the case of `COc1ccccc1C(=O)N1CC(=O)N(CC(C)C)CC(O)C1` (stereo unspecified), the cytotoxicity at 10 µM stood at 4.37%. Under `CCCC1SCCN1C(=O)c1ccc(-n2ncc(C#N)c2N)cc1` (stereo unspecified) stands 9.15%; under `CC(C)c1noc(C(C)N2CCN(Cc3nnc(C4CC4)o3)CC2)n1` (stereo unspecified), -11.9%.

For `CC(Cn1cc(Br)cn1)C(=O)Nc1ccc(C(N)=O)cc1` (stereo unspecified), the cytotoxicity at 10 µM is -0.609%. On to `Cc1cccc(CN2C[C@@H]3CN(C(=O)c4cnccn4)C[C@@H]3C2=O)n1`, for which the cytotoxicity at 10 µM turned out to be 3.14%.

In the case of `Cc1ccccc1CNC(=O)N1CCC(n2cncn2)CC1`, the cytotoxicity at 10 µM came to 2.54%. The value for `N#CCCN(CC1CC1)Cn1cc(Cl)cn1` was 4.03%. The value for `c1csc(N2CCCN(Cc3nc(C4CC4)no3)CC2)n1` was -9.68%; that for `CNc1cc(C2CCCN2C(=O)CCc2cnn(C)c2C)ccn1` (stereo unspecified) was 5.98%; that for `COc1ccc(C2CCCCCN2S(C)(=O)=O)cc1` (stereo unspecified) was 3.86%. Consider `NC(=O)[C@H]1CCCN1C(=O)c1csc(-c2ccc(C(F)(F)F)cc2)n1`, for which the cytotoxicity at 10 µM is -0.187%. For `Cc1nnc(CN(C)C(=O)C(CC(C)C)N2CCCCC2=O)n1C` (stereo unspecified), the cytotoxicity at 10 µM is -1.88%. For `CN(C)Cc1cn(-c2ccccc2C(=O)NCC2CCCCN2C)cn1` (stereo unspecified), the cytotoxicity at 10 µM is -0.94%.

Turning to `COCCCNC(=O)Nc1ccc(OCc2noc(C3CC3)n2)cc1`, the cytotoxicity at 10 µM was 7.04%. Under `CN(C)C(=O)N1CCCC(C(=O)N(C)CCCc2cnn(C)c2)C1` (stereo unspecified) stands -0.645%; under `COc1coc(C(=O)Nc2nc(C)cs2)cc1=O`, -3.96%. As for `O=C(Cc1ccc(F)c(Br)c1)N1CCN(CCO)CC1`, the cytotoxicity at 10 µM is -11.5%. For `Cc1cc(=O)[nH]c(SCC(=O)N(C)CC2Cc3ccccc3CN2C)n1` (stereo unspecified), the cytotoxicity at 10 µM is -1.96%. For `O=S(=O)(CCCN1CCCCC1Cn1cncn1)c1ccccc1` (stereo unspecified), the cytotoxicity at 10 µM is -7.42%. Under `CCC[C@H]1CN(c2cncc(C(=O)N(C)C)n2)C[C@@H]1N(C)C` stands -7.83%; under `N#CCCN(C(=O)CCc1cscn1)c1ccc2c(c1)OCCO2`, -2.12%.

Regarding `Cc1cc(NC(=O)N(CCO)Cc2ccsc2)no1`, the cytotoxicity at 10 µM is -5.57%.

`CCC(CC)N1CCC(c2[nH]ncc2S(C)(=O)=O)C1` (stereo unspecified): the cytotoxicity at 10 µM was -3.51%. Take `O=C([C@H]1C[C@H]2OCC[C@H]2N(C(=O)c2ccncc2)C1)N1CCCC1`: the cytotoxicity at 10 µM was 4.76%. Consider `CC(C)c1nn(C)c(N(C)C)c1CNCc1ccc2c(c1)OCO2`, for which the cytotoxicity at 10 µM was -5.58%.

Take `O=C(NCCNc1ncccn1)c1ccc(Cl)s1`: the cytotoxicity at 10 µM stood at 4.6%. Under `CC(C)N1CCC[C@H]1C(=O)NCC1CCN(c2cnn(C)c(=O)c2)CC1` stands 4.75%. For `Cc1ccc(-c2ccnc(NC(c3ncccc3C)C3CC3)n2)c(C)n1` (stereo unspecified), the cytotoxicity at 10 µM is 0.656%. For `COC(=O)c1ccc(N2CCN(C(=O)C(C)C)C(C)C2)cc1` (stereo unspecified), the cytotoxicity at 10 µM was -10.4%. Under `CCC(O)CN1CCN(C(=O)c2cccn2Cc2cccs2)CC1` (stereo unspecified) stands -5.74%; under `COc1cc(N2CCC3(CCCN(C(=O)c4cccnc4)C3)C2)ncn1` (stereo unspecified), -149%. The value for `Cc1nc(NS(=O)(=O)c2ccc(C)c(Br)c2)no1` was 11.2%; that for `O=c1[nH][nH]cc1-c1ccnc(NCCCN2CCOCC2)n1` was 3.27%; that for `COc1cccc(NC(=O)CN(C(C)C)C2CC2)c1` was -2.83%.

With `CC(=O)c1ccc(N2CCN(C(=O)NC(C)c3ccc(C)o3)CC2)cc1` (stereo unspecified), the cytotoxicity at 10 µM was found to be 10.1%. Turning to `CCNC(=O)NC1CN(Cc2ccccc2N(C)C)C[C@@H]1OC` (stereo partly specified), the cytotoxicity at 10 µM was -8.11%. In the case of `CC(C)c1nc(C(=O)N2CCOCC2CC(=O)c2ccco2)c[nH]1` (stereo unspecified), the cytotoxicity at 10 µM came out at 0.769%.

As to `CCC(=O)NCC(=O)NCC1(O)CCC(C(C)(C)C)CC1` (stereo unspecified), the cytotoxicity at 10 µM was 6.93%. The value for `O=C(C1CCC1)N1CCC2(CC1)CNCCO2` was -4.29%; that for `Cc1ccc(CN2CC[C@H]3C[C@H](C(=O)N(C)C)O[C@H]3C2)cc1` was 1.94%.

Source of the values: ChEMBL document CHEMBL4513216, “Probing the Open Global Health Chemical Diversity Library for Multistage-Active Starting Points for Next-Generation Antimalarials” (ACS Infect Dis, 2020).
